Results taken from ChEMBL document CHEMBL4270642, “Boronic ester-linked macrocyclic lipopeptides as serine protease inhibitors targeting Escherichia coli type I signal peptidase” (Eur J Med Chem, 2018).
Values after ≈ are worked out from the molar mass of the structure shown. Square brackets hold non-standard residues; d marks the D form. Peptide text beside a SMILES is read from it. * marks the point of attachment. Benzoyl(4-(4-hexylphenyl)) = CCCCCCc1ccc(-c2ccc(C(=O)*)cc2)cc1; X1 = C[C@H](N*)B1OC2C[C@@H]3C[C@@H](C3(C)C)[C@]2(C)O1; boroAla = C[C@H](N*)B(O)O; Orn = NCCC[C@H](N)C(=O)O

Experiments:
Escherichia coli [1] = experiment: Antibacterial activity against Escherichia coli ATCC 25922 after 16 to 20 hrs by broth microdilution method; format: functional
In short: (§1)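 Broth microdilution in cation-adjusted Mueller-Hinton II per EUCAST/CLSI; two-fold compound series 64 down to 0.25 µg/mL final. Inoculum from fresh colonies (non-selective agar, 18-24 h, 35 ± 2 °C), adjusted to 0.5 McFarland, diluted to about 5 × 10^5 CFU/mL final. Static incubation 16-20 h at 35 ± 2 °C; MIC read visually as complete growth inhibition against medium-only wells.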

Pseudomonas aeruginosa [2] = experiment: Antibacterial activity against Pseudomonas aeruginosa PAO1 after 16 to 20 hrs by broth microdilution method; format: functional; in short: as §1
Pseudomonas aeruginosa [3] = experiment: Antibacterial activity against efflux defective Pseudomonas aeruginosa PAO750 after 16 to 20 hrs by broth microdilution method; format: functional; in short: as §1
[4] = target: Signal peptidase I (Escherichia coli K-12) (UniProt P00803); experiment: Inhibition of Escherichia coli type 1 signal peptidase lepB assessed as residual activity at 0.0006 uM preincubated for 10 mins followed by Dabcyl-VGGTATAYGAFSRPGLE-(EDANS)-OH substrate addition measured after 2 hrs by FRET based assay (reference value: 100%)
In short: (§2)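 EcLepB (about 50 nM estimated) preincubated 10 min with compound. Reaction started with Dabcyl/EDANS FRET peptide at 8 µM final (Km 20 µM). Fluorescence followed continuously at 535 nm, 22 °C, for 2 h. Cleavage rates plotted against inhibitor concentration; IC50 from non-linear regression of sigmoidal dose-response curves.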

[5] = target: Signal peptidase I (Escherichia coli K-12) (UniProt P00803); experiment: Inhibition of Escherichia coli type 1 signal peptidase lepB assessed as residual activity at 0.1563 uM preincubated for 10 mins followed by Dabcyl-VGGTATAYGAFSRPGLE-(EDANS)-OH substrate addition measured after 2 hrs by FRET based assay (reference value: 100%); in short: as §2
Signal peptidase I = Signal peptidase I (Escherichia coli K-12, UniProt P00803); experiment: Inhibition of Escherichia coli type 1 signal peptidase lepB preincubated for 10 mins followed by Dabcyl-VGGTATAYGAFSRPGLE-(EDANS)-OH substrate addition measured after 2 hrs by FRET based assay; in short: as §2
[6] = Hemolytic activity in human RBC at 100 uM after 45 mins by spectrophotometric method relative to control; format: ADME, cell-based, Erythrocyte; conditions: red blood cells (erythrocytes), read-out: Activity
In short: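 Heparinized human blood; red cells washed three times in Tyrode buffer pH 7.4. Compound at 100 µM final with 1% DMSO and 50% RBC, shaken (250 rpm) 45 min at 37 °C. Cells pelleted (1000 × g, 10 min); supernatant haemoglobin at 540 nm. Percent lysis relative to buffer-only and 2% Triton X-100 controls.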

Escherichia coli [7] = experiment: Antibacterial activity against tolC deficient Escherichia coli CH3130 after 16 to 20 hrs by broth microdilution method; format: functional; in short: as §1
[8] = target: Signal peptidase I (Escherichia coli K-12) (UniProt P00803); experiment: Inhibition of Escherichia coli type 1 signal peptidase lepB assessed as residual activity at 10 uM preincubated for 10 mins followed by Dabcyl-VGGTATAYGAFSRPGLE-(EDANS)-OH substrate addition measured after 2 hrs by FRET based assay (reference value: 100%); in short: as §2
Klebsiella pneumoniae = experiment: Antibacterial activity against Klebsiella pneumoniae ATCC 13883 after 16 to 20 hrs by broth microdilution method; format: functional; in short: as §1
[9] = target: Signal peptidase I (Escherichia coli K-12) (UniProt P00803); experiment: Inhibition of Escherichia coli type 1 signal peptidase lepB assessed as residual activity at 0.0012 uM preincubated for 10 mins followed by Dabcyl-VGGTATAYGAFSRPGLE-(EDANS)-OH substrate addition measured after 2 hrs by FRET based assay (reference value: 100%); in short: as §2
[10] = target: Signal peptidase I (Escherichia coli K-12) (UniProt P00803); experiment: Inhibition of Escherichia coli type 1 signal peptidase lepB assessed as residual activity at 2.5 uM preincubated for 10 mins followed by Dabcyl-VGGTATAYGAFSRPGLE-(EDANS)-OH substrate addition measured after 2 hrs by FRET based assay (reference value: 100%); in short: as §2
[11] = target: Signal peptidase I (Escherichia coli K-12) (UniProt P00803); experiment: Inhibition of Escherichia coli type 1 signal peptidase lepB assessed as residual activity at 0.0781 uM preincubated for 10 mins followed by Dabcyl-VGGTATAYGAFSRPGLE-(EDANS)-OH substrate addition measured after 2 hrs by FRET based assay (reference value: 100%); in short: as §2
[12] = target: Signal peptidase I (Escherichia coli K-12) (UniProt P00803); experiment: Inhibition of Escherichia coli type 1 signal peptidase lepB assessed as residual activity at 0.0195 uM preincubated for 10 mins followed by Dabcyl-VGGTATAYGAFSRPGLE-(EDANS)-OH substrate addition measured after 2 hrs by FRET based assay (reference value: 100%); in short: as §2
[13] = target: Signal peptidase I (Escherichia coli K-12) (UniProt P00803); experiment: Inhibition of Escherichia coli type 1 signal peptidase lepB assessed as residual activity at 0.0024 uM preincubated for 10 mins followed by Dabcyl-VGGTATAYGAFSRPGLE-(EDANS)-OH substrate addition measured after 2 hrs by FRET based assay (reference value: 100%); in short: as §2
[14] = target: Signal peptidase I (Escherichia coli K-12) (UniProt P00803); experiment: Inhibition of Escherichia coli type 1 signal peptidase lepB assessed as residual activity at 0.625 uM preincubated for 10 mins followed by Dabcyl-VGGTATAYGAFSRPGLE-(EDANS)-OH substrate addition measured after 2 hrs by FRET based assay (reference value: 100%); in short: as §2
Escherichia coli [15] = experiment: Antibacterial activity against Escherichia coli D22 CGSG 5163 harboring Ips mutant after 16 to 20 hrs by broth microdilution method; format: functional
In short: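 Broth microdilution in cation-adjusted Mueller-Hinton II broth, following EUCAST and CLSI guidelines. Two-fold series at final concentrations 64 down to 0.25 µg/mL, with medium-only and growth controls. Inoculum from fresh colonies (18-24 h, 35 °C ± 2 °C) adjusted to 0.5 McFarland, final ≈5 × 10^5 CFU/mL. Plates incubated unshaken 16-20 h at 35 °C ± 2 °C. MIC read visually as complete inhibition of growth.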

[16] = target: Signal peptidase I (Escherichia coli K-12) (UniProt P00803); experiment: Inhibition of Escherichia coli type 1 signal peptidase lepB assessed as residual activity at 1.25 uM preincubated for 10 mins followed by Dabcyl-VGGTATAYGAFSRPGLE-(EDANS)-OH substrate addition measured after 2 hrs by FRET based assay (reference value: 100%); in short: as §2
[17] = target: Signal peptidase I (Escherichia coli K-12) (UniProt P00803); experiment: Inhibition of Escherichia coli type 1 signal peptidase lepB assessed as residual activity at 0.0391 uM preincubated for 10 mins followed by Dabcyl-VGGTATAYGAFSRPGLE-(EDANS)-OH substrate addition measured after 2 hrs by FRET based assay (reference value: 100%); in short: as §2
HepG2 = experiment: Cytotoxicity against human HepG2 cells after 72 hrs by FMSA; format: cell-based; conditions: HepG2, 72 h
In short: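 HepG2 (ATCC) grown in EMEM with 10% FBS, pen/strep, 2 mM L-glutamine, used up to 20 passages. Seeded at 1000 cells/well, cultured overnight, then dosed acoustically from DMSO stocks. Eight two-fold dilutions in duplicate from top 64 or 32 µM; 72 h at 37 °C, 5% CO2. Fluorescein diacetate hydrolysis read at ex 485/em 530 nm; IC50 by non-linear regression.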

Staphylococcus aureus = experiment: Antibacterial activity against Staphylococcus aureus ATCC 29213 after 16 to 20 hrs by broth microdilution method; format: functional; in short: as §1
Acinetobacter baumannii = experiment: Antibacterial activity against Acinetobacter baumannii ATCC 19606 after 16 to 20 hrs by broth microdilution method; format: functional; conditions: ATCC 19606 = CIP 70.34 = JCM 6841; in short: as §1
[18] = target: Signal peptidase I (Escherichia coli K-12) (UniProt P00803); experiment: Inhibition of Escherichia coli type 1 signal peptidase lepB assessed as residual activity at 0.0049 uM preincubated for 10 mins followed by Dabcyl-VGGTATAYGAFSRPGLE-(EDANS)-OH substrate addition measured after 2 hrs by FRET based assay (reference value: 100%); in short: as §2
[19] = target: Signal peptidase I (Escherichia coli K-12) (UniProt P00803); experiment: Inhibition of Escherichia coli type 1 signal peptidase lepB assessed as residual activity at 5 uM preincubated for 10 mins followed by Dabcyl-VGGTATAYGAFSRPGLE-(EDANS)-OH substrate addition measured after 2 hrs by FRET based assay (reference value: 100%); in short: as §2
[20] = target: Signal peptidase I (Escherichia coli K-12) (UniProt P00803); experiment: Inhibition of Escherichia coli type 1 signal peptidase lepB assessed as residual activity at 0.3125 uM preincubated for 10 mins followed by Dabcyl-VGGTATAYGAFSRPGLE-(EDANS)-OH substrate addition measured after 2 hrs by FRET based assay (reference value: 100%); in short: as §2
[21] = target: Signal peptidase I (Escherichia coli K-12) (UniProt P00803); experiment: Inhibition of Escherichia coli type 1 signal peptidase lepB assessed as residual activity at 0.0098 uM preincubated for 10 mins followed by Dabcyl-VGGTATAYGAFSRPGLE-(EDANS)-OH substrate addition measured after 2 hrs by FRET based assay (reference value: 100%); in short: as §2

Signal peptidase I (Escherichia coli K-12), sequence (P00803 whole entry): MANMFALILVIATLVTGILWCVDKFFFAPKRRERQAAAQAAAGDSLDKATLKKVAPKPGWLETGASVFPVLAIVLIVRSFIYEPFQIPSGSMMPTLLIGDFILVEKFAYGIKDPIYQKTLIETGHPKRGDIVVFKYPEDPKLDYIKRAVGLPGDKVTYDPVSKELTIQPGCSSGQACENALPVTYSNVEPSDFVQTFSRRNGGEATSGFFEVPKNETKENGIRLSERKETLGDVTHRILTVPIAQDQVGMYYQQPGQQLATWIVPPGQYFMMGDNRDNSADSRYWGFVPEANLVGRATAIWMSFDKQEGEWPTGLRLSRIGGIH
Signal peptidase I, sequence (P00803 whole entry): as above

Row | SMILES | MIC (Escherichia coli [1]) | MIC (Pseudomonas aeruginosa [2]) | MIC (Pseudomonas aeruginosa [3]) | Activity [4] | Activity [5] | IC50 (Signal peptidase I) | hemolysis at 0.75 h, 100 µM [6] | MIC (Escherichia coli [7]) | Activity [8] | MIC (Klebsiella pneumoniae) | Activity [9] | Activity [10] | Activity [11] | Activity [12] | Activity [13] | Activity [14] | MIC (Escherichia coli [15]) | Activity [16] | Activity [17] | IC50 (HepG2) | also measured
1 | CCCCCCc1ccc(-c2ccc(C(=O)N[C@@H](CCCN)C(=O)N[C@H](C(=O)N[C@@H](C)C(=O)N[C@@H](CC(N)=O)C(=O)N[C@@H](C)B(O)O)[C@@H](C)O)cc2)cc1 ({Benzoyl(4-(4-hexylphenyl))}-[Orn]TAN-boroAla) | 8 µg/mL (≈ 10.6 µM) | 64 µg/mL (≈ 84.9 µM) | 16 µg/mL (≈ 21.2 µM) | 95.9% | 19.2% | 0.052 µM | 4.8% | 1 µg/mL (≈ 1.33 µM) | 5.8% | 2 µg/mL (≈ 2.65 µM) | 97.7% | 8.8% | 25.7% | 84.8% | 87% | 20.6% | 0.5 µg/mL (≈ 0.663 µM) | 15.6% | 57.5% | 10.1 µM | MIC (Staphylococcus aureus): 0.025 µg/mL (≈ 0.0332 µM); MIC (Acinetobacter baumannii): 4 µg/mL (≈ 5.31 µM); Activity [18]: 93.9%; Activity [19]: 6.7%; Activity [20]: 20.3%; Activity [21]: 89.3%
2 | CCCCCCc1ccc(-c2ccc(C(=O)N[C@@H](CCCN)C(=O)N[C@H](C(=O)N[C@@H](C)C(=O)N[C@@H](CC(N)=O)C(=O)N[C@@H](C)B3OC4C[C@@H]5C[C@@H](C5(C)C)[C@]4(C)O3)[C@@H](C)O)cc2)cc1 (some centres not stated) ({Benzoyl(4-(4-hexylphenyl))}-[Orn]TAN-X1) | 8 µg/mL (≈ 9.01 µM) | 64 µg/mL (≈ 72.1 µM) | 32 µg/mL (≈ 36 µM) | 114% | -1.3% | 0.017 µM | 11.7% | 2 µg/mL (≈ 2.25 µM) | 6.3% | 2 µg/mL (≈ 2.25 µM) | 98.6% | -0.2% | 20.5% | 42.9% | 91.9% | -9.9% | 0.5 µg/mL (≈ 0.563 µM) | 8.5% | 24.9% | 11.7 µM | MIC (Staphylococcus aureus): 0.025 µg/mL (≈ 0.0282 µM); MIC (Acinetobacter baumannii): 4 µg/mL (≈ 4.5 µM); Activity [18]: 87.3%; Activity [19]: 1.8%; Activity [20]: 3.5%; Activity [21]: 70.6%
